Holding throughout (type): cell-based
A short description of data set [1]: Cytotoxicity against rat FRT cells at 12 uM after 24 to 72 hrs by trypan blue staining based assay. A digest of the protocol: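 Wild-type CFTR FRT cells treated with 12 μM compound, with 12 μM PTC124 as the control. Percentages of live and dead cells and cell proliferation were scored at 24, 48 and 72 h after treatment.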
Another data set has as its system HeLa. Nature of the data set: Induction of read through activity at CFTR gene premature termination codon UGA transfected in human HeLa cells assessed as increase in luciferase activity at 12 uM incubated for 24 hrs by steady-glo luciferase reporter gene assay. The gist of the method: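 HeLa cells were transiently transfected with pFLuc-opal (UGA stop) and treated for 24 h at 12 μM, with 12 μM PTC124 as reference. FLuc activity was then measured. pFLuc-WT transfected cells served as the positive control and untreated pFLuc-opal cells as the negative control.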
On the technique in general: In a reporter assay the amount or activity of a reporter protein is the signal.

Another data set is filed under the species Homo sapiens. Put plainly: Induction of mutation read through activity at human CFTR G542X mutant premature termination codon UGA transfected in FRT cells assessed as increase in CFTR protein expression at 12 uM incubated for 24 hrs by DAPI-staining based immunofluorescence microscopic analysis. The gist of the method:
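FRT cells stably carrying pTracer vectors with human G542X-CFTR or WT-CFTR cDNA were exposed to 12 μM compound for 24 h. CFTR was detected by immunofluorescence microscopy, with membrane stained red and nuclei stained with DAPI. Untreated G542X cells served as the negative control.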

The source made the active and inactive calls. The rule behind the calls is not given here.

With `O=S(=O)(Oc1ccc(F)cc1F)c1cccc(S(=O)(=O)Oc2ccc(F)cc2F)c1`, the Activity result in data set [1] is “Non-Toxic”. Moreover, the result with HeLa was Active.
In the case of `COC(=O)c1csc(COc2cc(Cl)cc(Cl)c2)n1`, the result in the data set filed under Homo sapiens and with HeLa was Active. In addition, in data set [1], the Activity entry is on record as “Non-Toxic”.
With `COC(=O)c1ccc2nc(-c3cc(Cl)cc(Cl)c3)oc2c1`, the Activity entry in data set [1] is “Non-Toxic”. In the data set with HeLa, the result was Active.
In the case of `O=C(O)c1ccc2nc(-c3ccccc3Cl)[nH]c2c1`, the outcome in the data set listed under Homo sapiens and with HeLa was Active. In addition, in data set [1], the Activity result was “Non-Toxic”.
As to `O=C(O)c1cccc(-c2noc(-c3ccccc3F)n2)c1` [ATALUREN], the Activity result in data set [1] is listed as “Non-Toxic”. Also, the outcome in the data set on HeLa was Active.
